Data set [1] has as its system Human immunodeficiency virus 1. Kind of data set: Antiviral activity against HIV1 3B infected in human MT4 cells assessed as reduction in virus-induced cell death incubated for 5 days by MTT assay. Type of data set: functional, organism-based. The settings on record: Human immunodeficiency virus 1, 3B, MT4, 120 h. An outline of the steps:
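MT-4 cells (6×10^5 cells/mL) infected with HIV-1 at 100-300 CCID50; serial 5-fold compound dilutions added at infection, triplicate wells. After 5 days, viability was read by MTT at 540 and 690 nm, using the median absorbance of three wells. EC50 is the concentration giving 50% protection against virus cytopathic effect.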

In data set [2] the test system is Human immunodeficiency virus 1. Briefly: Antiviral activity against HIV1 RES056 infected in human MT4 cells assessed as reduction in virus-induced cell death incubated for 5 days by MTT assay. Type of data set: functional, organism-based. The settings on record: Human immunodeficiency virus 1, RES056, MT4, 120 h. In a few lines:
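MT-4 cells (6×10^5 cells/mL) infected with HIV-1 at 100-300 CCID50; serial 5-fold compound dilutions added at infection, triplicate wells. After 5 days, viability was read by MTT at 540 and 690 nm, using the median absorbance of three wells.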

Data set [3] in a line: Cytotoxicity against human MT4 cells assessed as reduction in cell viability after 5 days by MTT assay. Type of data set: cell-based. Conditions: time 5 day. In a few lines:
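Mock-infected MT-4 cells (6×10^5 cells/mL) were run in parallel with serial 5-fold compound dilutions in triplicate wells. After 5 days, viability was read by MTT (540/690 nm) as the median of three wells. CC50 is the concentration reducing OD540 of the mock-infected control by 50%.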
(Tetrazolium dyes change colour on reduction, which living cells bring about.)

A short description of data set [4]: Selectivity index, ratio of CC50 for cytotoxicity against human MT4 cells to EC50 for antiviral activity against HIV1 3B infected in human MT4 cells. The class given is toxicity, cell-based. Conditions: read-out: Ratio CC50/EC50. In a few lines: (§1)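 SI computed as CC50 in mock-infected MT-4 cells divided by EC50 against the given HIV-1 strain, both from the 5-day MTT assay.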

A short description of data set [5]: Selectivity index, ratio of CC50 for cytotoxicity against human MT4 cells to EC50 for antiviral activity against HIV1 RES056 infected in human MT4 cells. Type of data set: toxicity, cell-based. The settings on record: read-out: Ratio CC50/EC50. An outline of the steps: as §1
The target in data set [6] is Human immunodeficiency virus type 1 reverse transcriptase (Human immunodeficiency virus 1) (UniProt Q72547). Briefly: Inhibition of HIV-1 reverse transcriptase assessed as reduction in biotin-dUTP incorporation in to cDNA chain at 0.267 uM in presence of DIG-dUTP, biotin-dUTP and dTTP measured after 1 hr by ELISA relative to control. An outline of the steps:
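ELISA for HIV-1 RT: enzyme with reconstituted template, DIG-dUTP, biotin-dUTP and dTTP in buffer ± inhibitor, 1 h at 37°C. Product captured on streptavidin-coated plate 2 h at 37°C, then anti-DIG-POD 1 h at 37°C, ABTS substrate, OD405. % inhibition calculated from OD with/without inhibitor and without RT.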
(An ELISA detects its analyte on a solid surface through an enzyme-linked reagent.)

The structures appear in SMILES notation. A value given as a limit tells only on which side of the number the result lay.

`Cc1cc(C#N)cc(C)c1Oc1nc(NC2CCN(Cc3cn(Cc4ccc(C#N)cc4)nn3)CC2)nc2ccsc12`: the EC50 (in general, the midpoint of the concentration-response curve) in data set [1] turned out to be 0.209 µM; in data set [2], 18.1 µM. The CC50 (usually the concentration giving 50% cytotoxicity) at 120 h in data set [3] came out at 110 µM. Besides, the selectivity ratio in data set [4] stood at 525; in data set [5], 6.
As for `Cc1cc(C#N)cc(C)c1Oc1nc(NC2CCN(C(=O)c3cn(CC(=O)Nc4ccccc4)nn3)CC2)nc2ccsc12`, the inhibition (commonly the percentage by which the read-out fell short of the control) in data set [6] was 80.2%.
For `Cc1cc(C#N)cc(C)c1Oc1nc(NC2CCN(Cc3ccc(S(N)(=O)=O)cc3)CC2)nc2ccsc12`, the inhibition in data set [6] came out at 44%. Moreover, the EC50 in data set [2] was 0.0306 µM. In addition, the half-maximal cytotoxic concentration (CC50) at 120 h in data set [3] is more than 227 µM. Further, the selectivity ratio was more than 159000 in data set [4] and more than 7420 in data set [5].
For the molecule `Cc1cc(C#N)cc(C)c1Oc1nc(NC2CCN(Cc3cn([C@H]4C[C@H](n5cc(C)c(=O)[nH]c5=O)O[C@@H]4CO)nn3)CC2)nc2ccsc12`, the inhibition in data set [6] amounted to 57.1%. Besides, the EC50 in data set [1] is 0.0829 µM; in data set [2] it was 10.6 µM. Moreover, in data set [3], the CC50 at 120 h was 149 µM. For the same molecule, the selectivity ratio amounted to 1800 in data set [4] and 14 in data set [5].
As to `Cc1cc(C#N)cc(C)c1Oc1nc(NCCc2cn(CC(=O)N3CCOCC3)nn2)nc2ccsc12`, in data set [6], the inhibition turned out to be 86.7%.
On to `Cc1cc(-c2cn(CC(=O)N3CCCC3)nn2)cc(C)c1Oc1nc(NC2CCN(Cc3ccc(S(N)(=O)=O)cc3)CC2)nc2ccsc12`, for which, in data set [6], the inhibition worked out at 74%. The EC50 in data set [1] stood at 0.0258 µM; in data set [2], 6.05 µM. Further, the CC50 at 120 h in data set [3] is 17.6 µM. Also, the selectivity ratio in data set [4] was found to be 682; in data set [5], 3.
Regarding `Cc1cc(C#N)cc(C)c1Oc1nc(NCCc2cn(Cc3ccc(C(N)=O)cc3)nn2)nc2ccsc12`, the inhibition in data set [6] came out at 71.1%.
Turning to `Cc1cc(C#N)cc(C)c1Oc1nc(NC2CCN(Cc3cn(CC(=O)Nc4ccc(S(C)(=O)=O)cc4)nn3)CC2)nc2ccsc12`, in data set [6], the inhibition is 60.1%. The EC50 is 0.00666 µM in data set [1] and 1.99 µM in data set [2]. The CC50 at 120 h in data set [3] amounted to 19.8 µM. For the same molecule, the selectivity ratio was determined as 2970 in data set [4] and 10 in data set [5].
For `Cc1cc(C#N)cc(C)c1Oc1nc(NCCc2cn(Cc3ccccc3Cl)nn2)nc2ccsc12`, in data set [6], the inhibition was 75.6%.
With `Cc1cc(C#N)cc(C)c1Oc1nc(NCCc2cn(Cc3ccc(S(N)(=O)=O)cc3)nn2)nc2ccsc12`, the inhibition in data set [6] worked out at 72.4%.
In the case of `Cc1cc(C#N)cc(C)c1Oc1nc(Nc2ccc(C#N)cc2)nc(N)c1Br` [ETRAVIRINE], in data set [6], the inhibition came out at 32.7%. The EC50 in data set [1] stood at 0.0051 µM. In data set [3], the CC50 at 120 h is more than 4.59 µM. Also, the values for the selectivity ratio in data set [4] and in data set [5] were more than 889 and more than 101, respectively.
Consider `Cc1cccc(Cn2cc(CCNc3nc(Oc4c(C)cc(C#N)cc4C)c4sccc4n3)nn2)c1`, for which, in data set [6], the inhibition was 91.8%.
As for `Cc1ccc(Cn2cc(CN3CCC(Nc4nc(Oc5c(C)cc(C#N)cc5C)c5sccc5n4)CC3)nn2)cc1`, the inhibition in data set [6] was found to be 46.1%. The EC50 was 0.00726 µM in data set [1] and more than 4.72 µM in data set [2]. Further, the CC50 at 120 h in data set [3] was 4.72 µM. The selectivity ratio was 650 in data set [4] and less than 1 in data set [5].
Turning to `Cc1cc(C#N)cc(C)c1Oc1nc(NC2CCN(Cc3cn(Cc4ccc(S(N)(=O)=O)cc4)nn3)CC2)nc2ccsc12`, in data set [6], the inhibition stood at 42%. Further, the values for the concentration giving a half-maximal response (EC50) in data set [1] and in data set [2] were 0.00535 µM and 0.67 µM, respectively. The 50% cytotoxic concentration (CC50) at 120 h in data set [3] stood at 20.7 µM. Also, the selectivity ratio in data set [4] came out at 3880; in data set [5] it was 31.
On to `Cc1cc(C#N)cc(C)c1Oc1nc(NC2CCN(C(=O)c3cn(CC(=O)N4CCOCC4)nn3)CC2)nc2ccsc12`, for which the inhibition in data set [6] is 71.8%.
Take `Cc1cc(C#N)cc(C)c1Oc1nc(NC2CCN(Cc3cn(Cc4ccccc4[N+](=O)[O-])nn3)CC2)nc2ccsc12`: the inhibition in data set [6] worked out at 51.9%. Further, the half-maximal effective concentration (EC50) in data set [1] amounted to 0.00612 µM; in data set [2], 1.17 µM. Further, in data set [3], the CC50 at 120 h stood at 7.66 µM. Besides, the results for the selectivity ratio in data set [4] and in data set [5] were 1250 and 7, respectively.
As for `Cc1cc(-c2cn(Cc3ccc(Cl)cc3)nn2)cc(C)c1Oc1nc(NC2CCN(Cc3ccc(S(N)(=O)=O)cc3)CC2)nc2ccsc12`, the inhibition in data set [6] was found to be 70.8%. Also, the results for the half-maximal effective concentration (EC50) in data set [1] and in data set [2] were 0.0313 µM and more than 3.4 µM, respectively. Besides, the CC50 at 120 h in data set [3] was 3.39 µM. Further, the selectivity ratio in data set [4] was 108; in data set [5] it was less than 1.
As for `Cc1cc(C#N)cc(C)c1Oc1nc(NCCc2cn(Cc3ccccc3[N+](=O)[O-])nn2)nc2ccsc12`, the inhibition in data set [6] is 89.1%.
On to `Cc1cc(C#N)cc(C)c1Oc1nc(NC2CCN(Cc3cn(Cc4ccccc4C#N)nn3)CC2)nc2ccsc12`, for which, in data set [6], the inhibition was found to be 50.3%. Also, the concentration for a half-maximal effect (EC50) in data set [1] was found to be 0.00664 µM; in data set [2], 2.91 µM. Also, the CC50 at 120 h in data set [3] was found to be 16.2 µM. In addition, the selectivity ratio in data set [4] was found to be 2440; in data set [5], 6.
Turning to `Cc1ccnc2c1NC(=O)c1cccnc1N2C1CC1` [NEVIRAPINE], the concentration for a half-maximal effect (EC50) in data set [1] is 0.163 µM; in data set [2], more than 9.51 µM. In addition, the CC50 at 120 h in data set [3] was more than 9.51 µM. Besides, the selectivity ratio in data set [4] was more than 58.
For `Cc1cc(C#N)cc(C)c1Oc1nc(NC2CCN(Cc3cn(CC(=O)N4CCOCC4)nn3)CC2)nc2ccsc12`, the inhibition in data set [6] came to 69.7%. The EC50 in data set [1] turned out to be 0.00438 µM; in data set [2], 4.46 µM. In data set [3], the CC50 at 120 h is more than 212 µM. For the same molecule, the selectivity ratio in data set [4] was more than 48500; in data set [5], more than 48.
With `Cc1cc(-c2cn(CCc3ccsc3)nn2)cc(C)c1Oc1nc(NC2CCN(Cc3ccc(S(N)(=O)=O)cc3)CC2)nc2ccsc12`, the inhibition in data set [6] was 72.5%. The EC50 in data set [1] stood at 0.0211 µM; in data set [2] it was 6.19 µM. In addition, the half-maximal cytotoxic concentration (CC50) at 120 h in data set [3] is 11.7 µM. Besides, the selectivity ratio stood at 552 in data set [4] and 1.88 in data set [5].
Regarding `Cc1ccccc1Cn1cc(C(=O)N2CCC(Nc3nc(Oc4c(C)cc(C#N)cc4C)c4sccc4n3)CC2)nn1`, the inhibition in data set [6] was found to be 75.8%.
Consider `O=C1Nc2ccc(Cl)cc2[C@@](C#CC2CC2)(C(F)(F)F)O1` [EFAVIRENZ], for which the 50% effective concentration (EC50) in data set [1] came to 0.0047 µM. Besides, the cytotoxic concentration (CC50) at 120 h in data set [3] is more than 6.38 µM.
Regarding `Cc1ccccc1Cn1cc(CN2CCC(Nc3nc(Oc4c(C)cc(C#N)cc4C)c4sccc4n3)CC2)nn1`, in data set [6], the inhibition was 44.8%.
Consider `Cc1cc(C#N)cc(C)c1Oc1nc(NC2CCN(Cc3cn(Cc4ccc(C(N)=O)cc4)nn3)CC2)nc2ccsc12`, for which the inhibition in data set [6] turned out to be 66.6%. Also, the half-maximal effective concentration (EC50) in data set [1] is 0.00328 µM; in data set [2], 0.481 µM. Further, the half-maximal cytotoxic concentration (CC50) at 120 h in data set [3] was more than 210 µM. Also, the selectivity ratio in data set [4] was more than 64100; in data set [5], more than 437.

For the origin of these results see ChEMBL document CHEMBL4680237, “In situ click chemistry-based rapid discovery of novel HIV-1 NNRTIs by exploiting the hydrophobic channel and tolerant regions of NNIBP” (Eur J Med Chem, 2020).
